Results pooled from the literature.
Compare with care: the assays were run in different laboratories.
Target: Histamine H3 receptor (HRH3, Homo sapiens, UniProt Q9Y5N1)
Method: radioligand

| Compound | assay | setting | Ki |
| --- | --- | --- | --- |
| CN1CCN(c2cc(Nc3ccc(OCCCN4CCCCC4)cc3)nc(N)n2)CC1 | ligand displacement | cell membranes | 11.8 nM |
| CC1CCCN(CCCCCCOc2ccc(-c3ccccc3)cc2)C1 (centres unmarked) | ligand displacement | cell membranes | 147 nM |
| CN(C)c1ccc(/C=C/C=C2\CCc3cc(OCc4ccc(OCCCN5CCCCC5)cc4)ccc3C2=O)cc1 | ligand displacement | cell membranes | 68 nM |
| CCCc1ccc(OCCCCCCN2CCCC(C)C2)cc1 (centres unmarked) | ligand displacement | cell membranes | 85.9 nM |
| O=C1CCCc2ccc(OCCCN3CCCCC3)cc21 | ligand displacement | cell membranes | 89 nM |
| CCC(=O)c1ccc(OCCCCCCN2CCCC(C)C2)cc1 (centres unmarked) | ligand displacement | cell membranes | 39 nM |
| CN(C)c1ccc(/C=C2\CCc3ccc(OCc4ccc(OCCCN5CCCCC5)cc4)cc3C2=O)cc1 | ligand displacement | cell membranes | 97 nM |
| O=C1NC(c2ccccc2)(c2ccccc2)C(=O)N1CCCN1CCCCC1 | ligand displacement | cell membranes | 6.15 nM |
| CCCCN1CCC(COC(=O)c2ccc(N)c(OCF)c2)CC1 | cell-free assay | – | 3100 nM |
| O=C1NC(=O)C(c2ccccc2)(c2ccc(OCCCN3CCCCC3)cc2)N1 (centres unmarked) | ligand displacement | cell membranes | 579 nM |
| c1ccc(CNc2ccnc(Nc3ccc(OCCCN4CCCCC4)cc3)n2)cc1 | ligand displacement | cell membranes | 4.49 nM |
